Among the data in PubChem BioAssay AID2341 (Sanford-Burnham Center for Chemical Genomics, 2010) are EC50 values, retold here.

Active and inactive are the calls of the source.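 Rule for the calls: active = half-maximal potency under 10 µM when retested across doses; inactive = the rest.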

Sequence of Cannabinoid receptor 1 (Homo sapiens) (P21554 whole entry, looked up): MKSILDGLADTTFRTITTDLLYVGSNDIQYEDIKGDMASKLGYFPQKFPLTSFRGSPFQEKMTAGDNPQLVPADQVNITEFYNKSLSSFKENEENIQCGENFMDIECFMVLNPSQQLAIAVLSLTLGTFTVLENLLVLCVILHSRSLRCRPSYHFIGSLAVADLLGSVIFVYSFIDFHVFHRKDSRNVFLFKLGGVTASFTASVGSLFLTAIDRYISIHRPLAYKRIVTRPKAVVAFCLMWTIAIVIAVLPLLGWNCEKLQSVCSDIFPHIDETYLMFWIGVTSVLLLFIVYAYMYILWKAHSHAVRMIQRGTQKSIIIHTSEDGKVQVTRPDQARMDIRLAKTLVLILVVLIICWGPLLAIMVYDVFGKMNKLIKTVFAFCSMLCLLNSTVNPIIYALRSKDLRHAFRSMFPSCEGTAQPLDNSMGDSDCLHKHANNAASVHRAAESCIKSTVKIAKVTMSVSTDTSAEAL

In the experiment the target is Cannabinoid receptor 1 (Homo sapiens) (UniProt P21554). Briefly: human CB1 agonism via arrestin-GFP redistribution – imaging, U2OS cells, beta-arrestin-GFP, powder samples, SAR follow-up (AID 2341). Conditions: U2OS CB1 beta-arrestin-GFP translocation imaging. The essentials:
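System: U2OS cells with human CB1 and β-arrestin-GFP / Buffer or medium: serum-free MEM during compound exposure / Dosing: Ten-point series, 62 nM to 32 µM, 0.31% DMSO / Timing: compound exposure 60 min at 37 °C / Replicates: duplicate wells per dose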
For the molecule `CCCN(CCC)Cc1c(C(=O)NN=C/C(C)=C\c2ccccc2)nnn1-c1nonc1N`, the EC50 (as a rule, the concentration giving half of the maximal effect) was > 32 µM (inactive).
With `CCCN(CCC)Cc1c(C(=O)NN=Cc2c[nH]c3ccccc23)nnn1-c1nonc1N`, the EC50 is > 32 µM (inactive).
Next, `C=CCN(CC=C)S(=O)(=O)c1ccc(NC(=S)NC(=O)c2ccc(-c3ccccc3)cc2)cc1`: > 32 µM (inactive); `Cc1cccc(N2CCN(C(=O)c3cc(S(=O)(=O)N(C)C)ccc3N3CCCC3)CC2)c1C`: > 32 µM (inactive).
As to `C/C(C=NNC(=O)c1nnn(-c2nonc2N)c1CN1CCC(C)CC1)=C/c1ccccc1`, the EC50 was > 32 µM (inactive).
For `O=C(CSc1nc2ccccc2s1)N1c2ccccc2Sc2ccc(C(F)(F)F)cc21` the value was > 32 µM (inactive).
For `COc1ccc2cc(C)c3nnc(SCC(=O)Nc4nc(-c5ccc(F)cc5)cs4)n3c2c1` the value was > 32 µM (inactive); for `CN(C)S(=O)(=O)c1ccc(N2CCCC2)c(C(=O)N2CCN(c3ccc([N+](=O)[O-])cc3)CC2)c1`, > 32 µM (inactive); for `CC(Sc1nc2cc(Cl)ccc2s1)C(=O)Nc1cccc(S(=O)(=O)N2CCOCC2)c1` (stereo unspecified), > 32 µM (inactive).
Consider `CC(C)NS(=O)(=O)c1ccc(NC(=S)NC(=O)c2ccc(-c3ccccc3)cc2)cc1`, for which the EC50 was > 32 µM (inactive).
Next, `COc1cc2c(cc1NC(=O)C(C)Sc1ccc(NC(C)=O)cc1)oc1ccccc12` (stereo unspecified): > 32 µM (inactive); `CC(C)=CC(=O)Nc1ccc(OCc2ccccc2)cc1`: > 32 µM (inactive).
In the case of `COc1ccccc1/C=C/C(=O)NC(=S)Nc1ccc(S(=O)(=O)N(C)c2ccccc2)cc1`, the EC50 is > 32 µM (inactive).
Next, `COc1ccc2c(c1)cc(C)c1nnc(SCC(=O)N(C)c3nc(-c4ccccc4)cs3)n12`: > 32 µM (inactive); `Cc1occc1C(=O)Nc1ccc(OCc2ccccc2)cc1`: > 32 µM (inactive).
Next, `COc1cc2c(cc1NC(=O)CSc1ccccc1)oc1ccccc12`: > 32 µM (inactive); `O=C(CSc1nc2ccccc2s1)N1c2ccccc2Sc2ccc(Cl)cc21`: > 32 µM (inactive); `COc1ccc(-c2csc(NC(=O)CSc3nnc4c(C)cc5ccccc5n34)n2)cc1`: > 32 µM (inactive).
Next, `CCCN(CCC)Cc1c(C(=O)NN=C/C(C)=C\c2ccco2)nnn1-c1nonc1N`: > 32 µM (inactive); `CC(C)Oc1ccc(S(=O)(=O)N2CCOCC2)cc1NC(=O)c1ccc(N2CCCC2=O)cc1`: > 32 µM (inactive); `COc1ccc(S(=O)(=O)N2CCOCC2)cc1NC(=O)c1cc2c(s1)CCCC2`: > 32 µM (inactive).
